Results on one compound are retold here after ChEMBL document CHEMBL4819027, “Design, synthesis and biological evaluation of novel 2-(4-(1H-indazol-6-yl)-1H-pyrazol-1-yl)acetamide derivatives as potent VEGFR-2 inhibitors” (Eur J Med Chem, 2021).

Calls of active or inactive are those of the source. The rule behind the calls is not given here.

In experiment [1] the target is T1, Vascular endothelial growth factor receptor 2 (Homo sapiens, UniProt P35968). The experiment is described as follows: Inhibition of VEGFR2 in human HGC-27 cells assessed as downregulation of Akt phosphorylation at […] at 0.1 to 1 uM after 24 hrs by Westernblot analysis. Format: cell-based. The following applies: dose 0.1-1 µM. A digest of the protocol:
(§1)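 HGC-27 cells (1.0 × 10⁶ per 60 mm dish) were treated 24 h with 0.1% DMSO or compound (0.1, 0.5, 1 μM). RIPA lysates with phosphatase inhibitor were quantified by BCA and resolved on 8–12% SDS-PAGE onto nitrocellulose. Blots were probed for p-VEGFR-2 (Tyr1175), p-PI3K (Tyr607), p-AKT (Thr308) and p-mTOR (Ser2448), with ECL detection and densitometry; mean ± SEM.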

Experiment [2] deals with HUVEC. As to the kind of experiment: Antiangiogenic activity against HUVEC cells assessed as reduction in VEGF-induced tube formation tube formation incubated for 12 hrs by matrigel-based assay. The experiment is classed as functional, cell-based. The following applies: Homo sapiens. Summed up:
(§2)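 HUVECs at 4 × 10⁵ cells/mL seeded on Matrigel that had been polymerized 1 h at 37 °C. Cells were stimulated with 20 ng/mL VEGF and treated with compound (1, 2.5, 5 and 10 μM) or 0.1% DMSO vehicle for 12 h at 37 °C. Tubes were imaged by inverted microscopy. Tube length, surface area and branch points were quantified as pixel area.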

The test system of experiment [3] is HGC-27. As to the kind of experiment: Induction of intracellular ROS generation in human HGC-27cells assessed as increase in fluorescence intensity at 0.5 uM incubated for 24 hrs by DCFH-DA staining-based flow cytometric analysis (reference value: 712). Format: functional. On the technique in general: In flow cytometry, cells or beads pass a laser one at a time.

The test system of experiment [4] is HGC-27. The experiment is described as follows: Inhibition of colony formation in human HGC-27 cells at 1 uM after 12 days by crystal violet staining based assay. The experiment is classed as functional. The following applies: HGC-27, 288 h, time 12 day. A digest of the protocol: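 HGC-27 cells (500/well, 6-well plates) attached 24 h at 37 °C, then kept 12 days in medium with compound (0.1, 0.5, 1 µM), 0.1% DMSO vehicle or 5 µM sorafenib. Washed with cold PBS, methanol-fixed, stained 0.1% crystal violet 30 min; colonies >50 cells photographed and counted.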

In experiment [5] the test system is HGC-27. As to the kind of experiment: Induction of apoptosis in human HGC-27 cells assessed as necrotic cells level at 1 uM incubated for 24 hrs by propidium iode and annexin V-FITC staining based flow cytometry (reference value: 1.64%). Format: functional. Summed up:
(§3)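 HGC-27 cells (1.0 × 10⁶ per 60 mm dish) were treated 24 h with 0.1% DMSO or compound (0.1, 0.5, 1 μM). Cells were stained with Annexin V-FITC in HEPES/NaCl/CaCl₂ binding buffer (pH 7.4) for 15 min at room temperature, then with PI for 10 min. About 10 000 events were acquired by flow cytometry to give viable, early apoptotic, late apoptotic and necrotic fractions.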

The subject of experiment [6] is HGC-27. The experiment is described as follows: Antimigratory activity against human HGC-27 cells assessed as relative closure of scratches at 0.5 uM measured after 24 hrs by scratch wound healing assay relative to control. Format: functional. A digest of the protocol:
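HGC-27 monolayers at 80–90% confluence were serum-starved 12 h, then scratched to give 1 mm lanes. After a PBS wash, cells received complete medium with or without compound (0.1, 0.5, 1 μM). Wounds were imaged at 0, 6 and 24 h. Relative scratch closure was quantified against untreated control; mean ± SD of three experiments.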

Experiment [7] concerns HGC-27. The experiment is described as follows: Induction of apoptosis in human HGC-27 cells assessed as early apoptotic cells level at 1 uM incubated for 24 hrs by propidium iode and annexin V-FITC staining based flow cytometry (reference value: 1.48%). Format: functional. A digest of the protocol: as §3
The subject of experiment [8] is HGC-27. The experiment is described as follows: Induction of apoptosis in human HGC-27 cells assessed as viable cells level at 0.1 uM incubated for 24 hrs by propidium iode and annexin V-FITC staining based flow cytometry (reference value: 96.0%). The experiment is classed as functional. A digest of the protocol:
as §3

Experiment [9] deals with HGC-27. As to the kind of experiment: Induction of apoptosis in human HGC-27 cells assessed as necrotic cells level at 0.1 uM incubated for 24 hrs by propidium iode and annexin V-FITC staining based flow cytometry (reference value: 1.64%). Format: functional. A digest of the protocol:
as §3

Experiment [10] relates to HUVEC. As to the kind of experiment: Antiangiogenic activity against HUVEC cells assessed as reduction in VEGF-induced tube surface area at 1 to 10 uM incubated for 12 hrs by matrigel-based assay. The experiment is classed as functional, cell-based. To be noted: Homo sapiens, dose 1-10 µM. Summed up: as §2
Experiment [11] addresses T1, Vascular endothelial growth factor receptor 2. The experiment is described as follows: Inhibition of VEGFR2 in human HGC-27 cells assessed as downregulation of PI3K phosphorylation at Tyr607 at 0.1 to 1 uM after 24 hrs by Westernblot analysis. The experiment is classed as cell-based. The following applies: dose 0.1-1 µM. A digest of the protocol: as §1
The target is the same in experiment [12]. The experiment is described as follows: Inhibition of VEGFR2 in human HGC-27 cells assessed as downregulation of mTOR phosphorylation at Ser2448 at 0.1 to 1 uM after 24 hrs by Westernblot analysis. Format: cell-based. To be noted: dose 0.1-1 µM. Summed up: as §1
In experiment [13] the test system is HUVEC. The experiment is described as follows: Antiangiogenic activity against HUVEC cells assessed as reduction in VEGF-induced tube length at 1 to 10 uM incubated for 12 hrs by matrigel-based assay. The experiment is classed as functional, cell-based. The following applies: Homo sapiens, dose 1-10 µM. Summed up: as §2
In experiment [14] the test system is HGC-27. As to the kind of experiment: Induction of apoptosis in human HGC-27 cells assessed as viable cells level at 0.5 uM incubated for 24 hrs by propidium iode and annexin V-FITC staining based flow cytometry (reference value: 96.0%). Format: functional. Summed up:
as §3

For experiment [15], the target named is T1, Vascular endothelial growth factor receptor 2. As to the kind of experiment: Inhibition of VEGFR2-mediated angiogenesis in HUVEC cells assessed as reduction of phosphorylation of VEGFR-2 after 24 hrs by Westernblot analysis relative to control. Format: cell-based. The following applies: dose 1-10 µM. A digest of the protocol:
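HUVECs seeded at 1.0×10^6 cells/dish in ECM with 1% ECGS, 10% FBS; treated 24 h with test compound (1, 5, 10 µM), 0.1% DMSO vehicle or 10 µM sorafenib. Lysed in RIPA with PMSF and phosphatase inhibitor; 8–12% SDS-PAGE, nitrocellulose, milk block, CST primaries overnight 4 °C, HRP secondaries, ECL; p-VEGFR-2 (Tyr1175) densitometry; at least triplicate.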

Experiment [16] relates to HGC-27. The experiment is described as follows: Induction of apoptosis in human HGC-27 cells assessed as late apoptotic cells level at 1 uM incubated for 24 hrs by propidium iode and annexin V-FITC staining based flow cytometry (reference value: 0.86). Format: functional. A digest of the protocol:
as §3

For experiment [17], the system named is HepG2. As to the kind of experiment: Antiproliferative activity against human HepG2 cells assessed as cell growth inhibition after 72 hrs by MTT assay. The experiment is classed as functional, cell-based. To be noted: HepG2, 72 h. Summed up: (§4)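 Log-phase cells were seeded at 5 × 10³ per well and attached 24 h. HT-29 and GES-1 were grown in DMEM-based medium, A549/HepG2/HGC-27 in RPMI-1640, HUVEC in ECM with ECGS; all media had 10% FBS. Cells were exposed to graded compound concentrations for 72 h at 37 °C. MTT (5 mg/mL stock) was added for 4 h, formazan dissolved in DMSO, and A490 read. IC50 was obtained by nonlinear sigmoidal regression; mean ± S.E. of three experiments.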
(In general: Tetrazolium assays rely on reduction of a dye to a coloured formazan, in cell work by metabolically active cells.)

In experiment [18] the test system is A549. The experiment is described as follows: Antiproliferative activity against human A549 cells assessed as cell growth inhibition after 72 hrs by MTT assay. Format: functional, cell-based. The following applies: A549, 72 h. A digest of the protocol: as §4
Experiment [19] concerns HGC-27. The experiment is described as follows: Induction of intracellular ROS generation in human HGC-27cells incubated for 24 hrs by DCFH-DA staining-based flow cytometric analysis. The following applies: dose 0.1-1 µM. The experiment is classed as functional, cell-based. Summed up:
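HGC-27 cells (5.0 × 10⁵ per well) were treated 24 h with compound (0.1, 0.5, 1 μM) or 0.1% DMSO. Harvested cells were loaded with 10 μM DCFH-DA in PBS for 20 min at 37 °C. Green fluorescence intensity was measured by flow cytometry.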

Experiment [20] concerns HGC-27. As to the kind of experiment: Antimigratory activity against human HGC-27 cells assessed as number of migration cells at 0.1 uM measured after 24 hrs by transwell migration assay (reference value: 320). The experiment is classed as functional.

T1 sequence (P35968 whole entry): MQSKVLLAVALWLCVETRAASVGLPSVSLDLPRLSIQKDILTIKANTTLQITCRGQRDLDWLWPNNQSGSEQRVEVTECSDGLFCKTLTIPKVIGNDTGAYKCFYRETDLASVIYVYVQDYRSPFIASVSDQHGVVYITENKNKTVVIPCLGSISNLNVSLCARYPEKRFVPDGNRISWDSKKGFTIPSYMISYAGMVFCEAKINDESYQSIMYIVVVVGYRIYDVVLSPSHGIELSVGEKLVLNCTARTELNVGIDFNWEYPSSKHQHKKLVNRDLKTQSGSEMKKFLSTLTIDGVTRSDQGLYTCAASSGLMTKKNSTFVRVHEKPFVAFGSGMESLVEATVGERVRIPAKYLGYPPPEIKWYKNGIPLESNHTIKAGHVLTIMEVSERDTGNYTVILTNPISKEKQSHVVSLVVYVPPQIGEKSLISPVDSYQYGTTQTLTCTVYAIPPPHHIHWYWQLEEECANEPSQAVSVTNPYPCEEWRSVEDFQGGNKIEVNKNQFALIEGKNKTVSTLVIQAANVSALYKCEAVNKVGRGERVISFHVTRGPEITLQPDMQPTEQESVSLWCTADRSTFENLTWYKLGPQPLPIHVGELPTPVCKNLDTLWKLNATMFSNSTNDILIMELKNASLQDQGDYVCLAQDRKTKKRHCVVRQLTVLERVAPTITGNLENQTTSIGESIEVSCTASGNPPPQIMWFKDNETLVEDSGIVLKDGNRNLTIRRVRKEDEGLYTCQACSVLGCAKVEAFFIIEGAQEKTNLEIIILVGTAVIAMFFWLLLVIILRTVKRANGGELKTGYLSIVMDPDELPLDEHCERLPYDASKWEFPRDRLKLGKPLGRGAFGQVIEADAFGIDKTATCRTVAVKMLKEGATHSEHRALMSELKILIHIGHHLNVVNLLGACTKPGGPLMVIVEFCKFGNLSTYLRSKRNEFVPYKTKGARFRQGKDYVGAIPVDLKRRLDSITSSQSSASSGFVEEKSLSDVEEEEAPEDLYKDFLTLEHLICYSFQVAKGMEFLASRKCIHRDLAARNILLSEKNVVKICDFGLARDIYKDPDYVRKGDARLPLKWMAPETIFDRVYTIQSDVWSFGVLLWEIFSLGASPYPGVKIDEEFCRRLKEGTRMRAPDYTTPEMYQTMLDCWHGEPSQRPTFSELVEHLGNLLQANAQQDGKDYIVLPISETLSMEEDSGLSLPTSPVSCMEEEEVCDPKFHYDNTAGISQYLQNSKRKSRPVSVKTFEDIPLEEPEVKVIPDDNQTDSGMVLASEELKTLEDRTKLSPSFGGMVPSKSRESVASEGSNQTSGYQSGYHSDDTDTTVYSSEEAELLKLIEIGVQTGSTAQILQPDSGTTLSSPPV

Broadly, the inhibition is the change of the read-out against control, counted positive when it falls. As usually defined, the IC50 is the concentration needed to halve the response being measured. For `CC(=O)Nc1n[nH]c2cc(-c3cnn(CC(=O)Nc4ccc(C)c(C(F)(F)F)c4)c3)ccc12`, the inhibition result in [1], in experiment [11] and in experiment [12] was “Active” throughout. Moreover, the inhibition result in [2] and in experiment [15] was “Dose-Dependent Effect” in each case. Also, the Flu intensity in experiment [3] is given as 945. The compound also came in with an inhibition at 1 µM in experiment [4] of 100%. The Activity in [5] is reported as 9.59%; in experiment [7], 11.8%; in experiment [8] it was 90.5%; in [9], 2.12%; in [14], 69.7%; in [16] it was 17%. In addition, the Activity entry was “Dose-Dependent Effect” in [19] and 212 in experiment [20]. Besides, in experiment [6], the inhibition at 0.5 µM is 28%. In addition, the outcome in experiment [10] and in experiment [13] was Active. Besides, the results for the half-maximal inhibitory concentration (IC50) in [17] and in [18] were 15 µM and 4.31 µM, respectively.
